Screening results: PubChem BioAssay, several laboratories
Hsp70 act = transcriptional activators of Hsp70; HeLa Hsp70 promoter luciferase reporter, luminescence; scaled: vehicle 0, proteasome-inhibitor control 100%; 200,000 tested, 0.04% active; activation, % at 10 µM;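 active = activation above the mean across all tested compounds plus 3 SD, cutoff set per campaign, cut at about 5.5% in these data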;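 also: 100% = MG132 at 30 µM as the positive control and 0% = DMSO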
PolyA inh = blocks polyadenylation in yeast reporter cells; S. cerevisiae SKY197-pL101 polyadenylation reporter, beta-gal luminescence; efflux-impaired pdr1/pdr3 knockout yeast; score 100 = 6 SD above DMSO; activity score, % at 12 µM; 300,000 tested, 0.02% active; AID 1875;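 active = lowest replicate activity score at least 50, where 100 means six control SD above control mean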;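 also: yeast exposed to compound for 9 h at 30 °C; higher score means more reporter readthrough which indicates perturbed polyadenylation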
PERK inhibitor = human PERK inhibition, primary cell-based screen; 220,000 tested, 0.17% active; inhibition, % at 5.6 µM; CHO PERK-DD fusion, SEAP luminescence translation reporter; AID 1416;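 active = inhibition above the mean inhibition of all tested compounds plus 3 SD, set separately per screening campaign, cut at about 2.9% in these data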;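 also: PERK kinase domain activated by AP20187 dimerizer at 100 nM; 0% = DMSO with dimerizer and 100% = rapamycin at 8.4 µM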
AHR act = activators of human aryl hydrocarbon receptor; P35869; AHR-responsive luciferase reporter cells, luminescence; activation, % at 5 µM; 320,000 tested, 2.5% active; in the data active = activation above about 47%;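 also: 0% = vehicle wells and 100% = reference agonist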
STAT3 act = activators of IL-6 induced STAT3 signaling; U3A cells, IL-6 STAT3-luciferase reporter, luminescence; 100% = signal with IL-6 EC80 alone; activation (% of control), % at 5.6 µM; 190,000 tested, 0.91% active; AID 871;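 active = activation above the screen-wide mean of compound activation plus 3 SD, cut at about 130% in these data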;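 also: 0% = background luminescence of wells with medium and substrate only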
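Assay system – human STAT1-deficient U3A cells with stable STAT3-luciferase reporter · Also added – IL-6 (33 ng/mL) · Schedule – compound 1 h, then IL-6 6 h at 37 °C · Technique – reporter luminescence signal · Evaluation – % activation versus median of IL-6-stimulated wells · Benchmarks – IL-6-only wells as 100% reference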
HSF1 inh = HSF1 inhibition; NIH3T3-HGL HSE-luciferase, MG132-induced, luminescence 8 h; hits give low values; activity change, negative = inhibition, % at 7.5 µM (by protocol); 300,000 tested, 0.77% active; AID 2098;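 active = more than half of replicate wells show activity change below -50%, luminescence cut by over half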;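 also: luciferase reports HSF-1 transcriptional activity via heat shock element; 0% = median of DMSO wells and -100% = zero luminescence signal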
* marks the source's active call; other numbers are inactive results; x = no result given. Shown are actives, neighbours in structure and some others; about 3.6% of the full set was active somewhere.

SMILES | Hsp70 act | PolyA inh | PERK inhibitor | AHR act | STAT3 act | HSF1 inh
COc1ccc(/C=N/Nc2cc(C)nc3c(C)cccc23)cc1 | x | 0 | x | 71* | x | 10
S=c1[nH]nc(-c2ccccc2)n1/N=C/c1ccc(Cl)cc1 | x | -52 | x | x | x | -6
Cc1nc2c(-c3ccccc3)cnn2c(N)c1-c1ccccc1 | x | -26 | x | x | x | -87*
CCOc1cccc(-c2nnc3n2N=C(c2cc(OC)ccc2OC)CS3)c1 | 0 | 3 | -1 | 24 | 107 | -4
Cn1cccc1Cc1nnc(SCC(=O)NCc2ccccc2Cl)n1-c1ccc(F)cc1 | 0 | 73* | 0 | 2 | 101 | 6
CCNC(=O)CSc1nnc(-c2cc(-c3ccc(Cl)cc3)nc3ccccc23)o1 | 0 | 12 | -1 | 50* | 88 | 9
Cc1ccccc1-c1nc2cc(Cl)ccc2c(=O)o1 | x | -26 | x | 1 | x | -8
CC(C)C(NC(=O)c1ccccc1)c1nnc(SCC(=O)NC2CCCC2)n1C (configuration not stated) | x | -13 | x | 1 | x | 16
CCCN1CCC2(CC1)C(C#N)=C(N)Oc1c2sc2nc(C)cc(C)c12 | 0 | 11 | -1 | 61* | 99 | -5
CC1CCN(C(=O)CSc2nc3c(cnn3-c3ccc(Cl)cc3)c(=O)[nH]2)CC1 | 0 | 0 | 2 | 0 | 95 | -86*
Cc1cc(C(=O)COC(=O)c2ccc(O)cc2)c(C)n1-c1ccccc1F | 0 | 7 | 0 | -4 | 90 | -63*
Cc1cc(=O)n2nc(-c3ccc(C(F)(F)F)cc3)sc2n1 | 0 | -8 | 0 | -3 | 94 | -70*
COc1ccc(CNC(=O)C2(CC3CC(c4ccccc4)=NO3)CCNCC2)cc1 (configuration not stated) | x | 22 | x | 0 | x | 0
S=C(N/N=C/c1ccc(Cl)cc1)N1CCOCC1 | 0 | 6 | 0 | 71* | 98 | 4
COc1ccc(S(=O)(=O)NC(CC(C)C)C(=O)NC(C)c2cccs2)cc1 (configuration not stated) | x | x | x | 2 | x | x
NCC(c1ccccc1)c1c[nH]c2ccccc12 (configuration not stated) | 0 | -2 | 0 | 46 | 114 | 7
CCN(CC(=O)Nc1cccc(S(=O)(=O)N2CCOCC2)c1)Cc1ccccc1 | x | 30 | x | -1 | x | 7
Cc1ccc(C)c(OCC(=O)Nc2cc(C(=O)O)cc(C(=O)O)c2)c1 | 0 | -6 | 3.4* | 2 | 111 | -3
CC(C)Oc1ccc(C(CC(=O)O)n2cnnn2)cc1 (configuration not stated) | 0 | -10 | 0 | 1 | 98 | -5
COc1cc(OC)cc(C(=O)Nc2nc3ccccc3[nH]2)c1 | 0 | 10 | 0 | 39 | 99 | 8
Cc1ccc(C)c(NC(=O)C(=O)NCC2CCCN2S(=O)(=O)c2cccs2)c1 (configuration not stated) | x | -14 | x | 2 | x | -8
CCn1ncc(/C=N\NC(=O)COc2cc(C)cc(C)c2)c1C | 0 | 10 | -1 | 5 | 104 | -6
COc1ccccc1N(/N=C1\Sc2ccccc2C1=O)C(C)=O | x | -7 | 0 | 39 | x | -68*
N/C(=N\OC(=O)/C=C/c1ccccc1Cl)c1ccncc1 | 0 | 16 | 2 | 5 | 91 | 19
N/C(Cc1nc(-c2ccc(F)cc2)cs1)=N\O | x | -20 | 0 | 4 | x | 7
SMILES | Hsp70 act | PolyA inh | PERK inhibitor | AHR act | STAT3 act | HSF1 inh
CN=C1S/C(=C\c2cn(CC(=O)OC)c3ccccc23)C(=O)N1C | 0 | -13 | 0 | 13 | 135* | -5
COc1ccccc1CCn1c(N)cc(=O)[nH]c1=O | x | 2 | x | 53* | x | -6
N#Cc1ccc(OCC(=O)n2cc(C(=O)c3cc(Cl)cc(Cl)c3O)cn2)cc1 | x | -16 | 0 | 70* | x | -1
CCn1c(CNc2ccc(C(=O)O)cc2)nc2ccccc21 | 0 | -4 | -1 | 5 | 97 | -4
CC(=O)c1cccc(NC(=O)CCc2nnc3ccc(N4CCOCC4)nn23)c1 | x | 21 | x | 0 | x | 3
CC(=O)c1ccc(OCC(=O)N2CCCC(Nc3ccc(C)c(C)c3)C2)cc1 (configuration not stated) | x | -5 | x | 28 | x | 11
Cc1ccccc1SCC(=O)OCC(=O)NCCNC(=O)COC(=O)CSc1ccccc1C | x | -2 | x | 0 | x | 2
CSCC(=O)N1CCc2ccc(NC(=O)c3ccccc3Cl)cc2C1 | x | 7 | x | 5 | x | 20
CCOc1ccccc1OCCCC(=O)N1CCN(S(=O)(=O)c2ccc(C)cc2C)CC1 | x | x | x | 0 | x | x
O=C(CC1Nc2ccccc2NC1=O)Nc1cc(Cl)cc(Cl)c1 (configuration not stated) | 0 | -2 | -1 | 48* | 90 | 7
CC1Cc2nc(SCC(=O)Nc3nc4ccccc4s3)n(C)c(=O)c2S1 (configuration not stated) | 0 | -6 | -1 | 60* | 91 | 0
COc1cccc(N/C(N)=N/c2nc(C(F)(F)F)cc(C(F)(F)F)n2)c1 | 0 | 6 | 2 | 18 | 94 | -5
Cc1cc(C(=O)Nc2ccc(Cl)cc2)c(C)n1-c1ccccc1 | x | -24 | 0 | -10 | x | -90*
Nn1c(=O)c2ccccc2n2c(SCc3ccccc3)nnc12 | 0 | 10 | -1 | 2 | 83 | -68*
CCc1ccc(OCC(=O)NC(=S)Nc2ccc(F)cc2)c(Br)c1 | 0 | -8 | -1 | 0 | 95 | -2
COCn1c(-c2cccc(Br)c2)nc2ccccc21 | 0 | -36 | 0 | 53* | 106 | 20
CC(C)(NC(=O)c1cc(Cl)c2ccccc2c1O)C(=O)O | x | -1 | 0 | 15 | x | -83*
Cc1ccc(NC2=C/C(=N/S(=O)(=O)c3cccs3)c3ccccc3C2=O)cc1 | 0 | -15 | 0 | -2 | 126 | -94*
O=c1c2cc(Br)ccc2[nH]c(=S)n1Cc1ccccn1 | 0 | -9 | 0 | 67* | 116 | 7
Cc1nc([N+](=O)[O-])cn1CC(O)c1ccc(F)cc1 (configuration not stated) | x | 1 | 1 | 0 | x | 2
O=C1c2[nH]nc(-c3ccccc3O)c2C(c2cccc(Cl)c2)N1Cc1ccco1 (configuration not stated) | 0 | 12 | 0 | 6 | 97 | 22
CCn1c2ccccc2c2nc3cc(C(=O)O)ccc3nc21 | 0 | x | 1 | x | 77 | x
Cc1ccc(N2C(=O)NC(NS(=O)(=O)c3ccc(C)cc3)(C(F)(F)F)C2=O)cc1 (configuration not stated) | x | -3 | x | -2 | x | 7
Cc1cccc(C)c1NC(=S)NC(=O)c1ccc(Br)o1 | 0 | 12 | 0 | 69* | 102 | 4
COc1cc(Cl)c(C)cc1NC(=O)COC(=O)c1ccc(CN2CCCC2=O)cc1 | x | x | x | 8 | x | x
